# Assay outcomes from PubChem.
# An excerpt weighted towards active compounds, which were near 2.6% of everything screened.
# SENP8 block-1: SENP8 protease inhibitors, primary screen, biochemical, luminescence. purified SENP8, Z-RLRGG-aminoluciferin cleavage. inhibition, % at 10 µM. hit rate 1.2% among 330,000. AID 2540, 2010; in the data active = inhibition above about 50%
# SENP1 inh: human SENP1 catalytic domain inhibitors, primary screen, biochemical, FRET, uHTS; hit rate 0.21% among 360,000; inhibition, % at 10 µM; Sentrin-specific protease 1 (Homo sapiens), Q9P0U3; recombinant SENP1 catalytic domain, CyPet-SUMO1-YPet FRET cleavage;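 active = inhibition at least 30% at 10 µM, raw YFP signal under a set limit, fluorescence ratio 0.5 to 1.5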;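 also: 0% = enzyme with DMSO and 100% = no enzyme wells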
#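 material = recombinant human SENP1 catalytic domain, His6-tagged | quantity = 20 pM enzyme | reagent = 25 nM SUMO1 FRET substrate | compound dosing = 10 µM single point, 0.5% DMSO | timing = 50 min enzyme reaction, room temperature, light-protected | detection = FRET, CFP and YFP emission | control set = no-enzyme low, enzyme-DMSO high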
# Platelet DG rel: inhibitors of platelet dense granule secretion, primary screen, cell-based, MLPCN, human platelets; human platelet-rich plasma, SFLLRN dense granule ATP release, luminescence; inhibition, %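 (compounds screened at 7.5 µM in platelet-rich plasma)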; hit rate 0.22% among 300,000;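 active = mean replicate score, as percent of positive control, at or above 50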
# SENP8 block-2: human SENP8 protease inhibitors, primary screen, biochemical, fluorescence, Nedd8 protein substrate, uHTS. hit rate 0.64% among 360,000. Sentrin-specific protease 8 (Homo sapiens), Q96LD8. inhibition, % at 20 µM. recombinant SENP8; in the data active = inhibition mostly above about 40%, no sharp cut-off; inactive = mostly below about 27%
# SENP7 block: SENP7 protease inhibitors, primary screen, biochemical, luminescence, uHTS; Sentrin-specific protease 7 (Homo sapiens), Q9BQF6; recombinant SENP7, Z-RLRGG-aminoluciferin luminescence, 40 min; inhibition, % at 5 µM; hit rate 1.5% among 330,000; AID 434973, 2010;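 active = inhibition above about 50% at the single test dose, limit read from the data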;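 also: plate controls were DMSO with enzyme for no effect and no enzyme buffer wells for full effect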
# Target sequence (Q9BQF6 706-1050 limits assumed): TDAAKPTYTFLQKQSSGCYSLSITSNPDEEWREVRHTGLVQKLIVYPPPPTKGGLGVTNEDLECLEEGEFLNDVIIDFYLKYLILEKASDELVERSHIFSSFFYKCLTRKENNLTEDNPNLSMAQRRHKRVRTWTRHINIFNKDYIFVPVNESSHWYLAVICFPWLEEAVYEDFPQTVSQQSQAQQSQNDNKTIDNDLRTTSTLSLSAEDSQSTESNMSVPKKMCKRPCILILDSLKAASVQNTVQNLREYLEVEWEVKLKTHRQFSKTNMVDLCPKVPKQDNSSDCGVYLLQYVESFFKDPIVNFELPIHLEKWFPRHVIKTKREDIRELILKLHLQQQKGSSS
# SENP6 inh: SENP6 protease inhibitors, primary screen, biochemical, luminescence, uHTS. Sentrin-specific protease 6 (Homo sapiens), Q9GZR1. Recombinant SENP6 catalytic domain, aminoluciferin luminescence. inhibition, % at 10 µM. hit rate 1.8% among 330,000. AID 2599, 2010;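 active = inhibition above about 50% at the single tested dose, limit read from the data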;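 also: plate controls were DMSO wells with enzyme for no effect and DMSO wells lacking enzyme for full effect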
# SENP8 confirm: SENP8 protease inhibitors, retest, confirmation, biochemical, luminescence, single concentration | shares compounds with SENP7 block | hit rate 40% among 6,200 | inhibition, % at 12.5 µM | Recombinant SENP8, Z-RLRGG-aminoluciferin luminescence, 60 min;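 active = mean inhibition across replicates above about 50%, limit read from the data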
# SENP6 conf: SENP6 protease inhibitors, confirmation, biochemical, luminescence, single concentration; recombinant SENP6, Z-RLRGG-aminoluciferin luminescence; hit rate 58% among 6,200; shares compounds with SENP7 block; AID 488915, 2010; inhibition, % at 12.5 µM
# SENP7 confirm: SENP7 protease inhibitors, retest, confirmation, biochemical, luminescence, single concentration; inhibition, % at 12.5 µM; recombinant SENP7, Z-RLRGG-aminoluciferin luminescence, 40 min; hit rate 69% among 6,200; AID 488917, 2010; shares compounds with SENP7 block
# Casp3 select: caspase-3 protease inhibitors, confirmation, selectivity assay for SENP inhibitor project, biochemical, single concentration; shares compounds with SENP7 block; purified caspase-3, Z-DEVD-aminoluciferin luminescence, 60 min; inhibition, % at 12.5 µM; hit rate 60% among 6,200; AID 488918, 2010;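 active = mean inhibition above about 50%, limit read from the data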;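 also: plate controls were enzyme with DMSO for no effect and wells without caspase-3 for full effect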
# Target sequence (P42574 28-227 limits assumed): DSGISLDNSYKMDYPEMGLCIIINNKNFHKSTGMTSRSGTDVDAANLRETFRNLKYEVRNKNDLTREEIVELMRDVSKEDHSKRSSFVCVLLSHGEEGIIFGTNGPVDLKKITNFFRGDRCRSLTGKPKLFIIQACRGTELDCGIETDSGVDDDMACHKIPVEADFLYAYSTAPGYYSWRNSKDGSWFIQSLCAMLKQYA
# Luc interf: luminescence interference (SENP counter-screen); shares compounds with SENP7 block; Pre-incubated SENP8/Z-RLRGG-aminoluciferin, luciferase luminescence interference; inhibition, % at 12.5 µM; hit rate 39% among 6,200; AID 488919;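 active = mean inhibition above about 50% when retested at one dose, limit read from the data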;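 also: plate controls were DMSO wells with completed reaction for no effect and substrate without enzyme for full effect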
# An asterisk follows results filed as active; i = inactive; . = no result given.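 The calls were made as follows, unless noted: active = mean inhibition above about 50% in the one-dose retest (limit read from the data); inactive = the rest.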
SMILES,SENP8 block-1,SENP1 inh,Platelet DG rel,SENP8 block-2,SENP7 block,SENP6 inh,SENP8 confirm,SENP6 conf,SENP7 confirm,Casp3 select,Luc interf
O=C1c2ccccc2C(=O)N1CCOc1ccccc1,18,1,0,11,47,60*,40,36,73*,59*,52*
Cc1ccc(C(=O)C=Cc2ccc3c(c2)OCO3)c(C)c1,.,-12,.,-34,.,.,.,.,.,.,.
Cc1ccc(NC(=O)c2sccc2C)nc1,92*,0,52*,7,99*,99*,94*,95*,102*,98*,92*
COC(=O)[C@]12CCCCC=C1N(Cc1ccc3c(c1)OCO3)C(=O)[C@H](CC(=O)N1CCCCC1)C2,.,0,.,12,.,.,.,.,.,.,.
O=C(Nc1ccc(Cl)c(S(=O)(=O)N2CCCCC2)c1)c1cccnc1,1,0,.,4,3,-1,.,.,.,.,.
CCCCCCCCN1C(=O)[C@H](CC(=O)NCCc2ccccc2OC)C[C@@]2(C(=O)OC)CC(C)(C)CC=C12,.,-12,.,7,.,.,.,.,.,.,.
COc1ccc(/C=C/C(=O)c2ccc(O)cc2)cc1,90*,2,11,35,74*,91*,65*,48,64*,49,83*
CCN(CC)C(=O)Oc1ccc2c(=O)c(-c3ccccc3)coc2c1,54*,1,23,0,71*,81*,18,25,54*,57*,21
COC(=O)c1cccc(CN2C(=O)C(C)Sc3ccc(C(C)=O)cc32)c1 (stereo unspecified),.,1,.,-4,.,.,.,.,.,.,.
O=C(Nc1sc2c(c1C(=O)O)CCCCC2)c1cccs1,95*,0,7,-61,71*,96*,98*,98*,102*,94*,96*
CCS(=O)(=O)N1CCN(c2ccc([N+](=O)[O-])c(NCc3ccccc3)c2)CC1,4,4,1,35,2,-17,.,.,.,.,.
COc1ccc(/C=N/OCC(=O)Nc2nc3ccccc3s2)cc1OC,70*,2,-2,21,75*,87*,11,78*,94*,64*,51*
Cc1cccc(C(=O)n2c(=S)nc3ccccn32)c1,46,0,24,3,90*,91*,77*,82*,92*,69*,56*
Cc1ccc(-c2nnc(-c3cccc(Br)c3)o2)cc1,37,-1,5,7,60*,74*,24,21,26,15,5
COC(=O)c1cc(=O)nc(NN=C2CCCCC2)s1,.,5,.,15,.,.,.,.,.,.,.
CCOc1ccc(/C=C2\SC(=S)N(C(C(=O)O)c3ccccc3)C2=O)cc1OC (stereo unspecified),-1,-62,7,8,12,6,.,.,.,.,.
Nc1ncnc2c1ncn2[C@@H]1O[C@H](CNCC#Cc2ccccc2)[C@@H](O)[C@H]1O,-3,3,.,8,6,29,.,.,.,.,.
O=C1CCOc2cc(OCc3ccccc3)ccc21,88*,1,15,8,95*,94*,94*,94*,101*,94*,93*
CCOc1ccc(/C=C/C(=O)Oc2ccc(OC)cc2)cc1,-14,1,3,12,9,9,.,.,.,.,.
Cc1ccc(NC(=O)c2ccc(Cl)nc2)cc1,-5,1,6,16,7,-17,.,.,.,.,.
O=C(Nc1nccs1)c1ccc2ccccc2n1,53*,-4,-2,0,70*,69*,64*,64*,90*,80*,63*
Cc1csc(NC(=O)c2ccc3ccccc3n2)n1,75*,-3,7,2,80*,83*,4,82*,95*,49,15
C(=N\Nc1nc2ccccc2s1)/c1ccco1,83*,-9,13,-9,90*,93*,82*,82*,97*,83*,72*
Cn1cccc1-c1nc2ccc([N+](=O)[O-])cc2[nH]1,46,9,5,-10,58*,62*,51*,52*,85*,62*,62*
CCN1C(=O)c2cccc3c(S(=O)(=O)Nc4ncccc4C)ccc1c23,-5,-22,-5,-300,64*,5,-24,-15,-13,-11,-6
SMILES,SENP8 block-1,SENP1 inh,Platelet DG rel,SENP8 block-2,SENP7 block,SENP6 inh,SENP8 confirm,SENP6 conf,SENP7 confirm,Casp3 select,Luc interf
Cc1cccc(OCC(=O)NCC(=O)N/N=C/c2cc(Br)cc(Br)c2O)c1,0,-19,0,-208,-4,-17,.,.,.,.,.
Clc1ccc(-c2cn3cc(Cl)ccc3n2)cc1,69*,-1,10,-182,93*,82*,27,42,45,40,15
O=C(C1CC(c2ccccc2O)=NO1)N1CCc2ccccc2C1 (stereo unspecified),-6,-1,1,4,5,-14,.,.,.,.,.
COc1ccc(N2CCN(C(=S)Nc3cc(C)ccc3C)CC2)cc1,9,3,4,11,81*,-11,-2,2,9,4,0
Cc1ccccc1N1CC(=O)N(c2ccccc2C)CC1=O,0,-1,4,26,2,1,.,.,.,.,.
Cc1nn(-c2ccccc2)c(C)c1C(=O)OCC(=O)Nc1ccccc1,75*,2,.,-1,81*,83*,77*,76*,94*,83*,74*
